# Screens deposited in PubChem by several laboratories.
# sPLA2-III inh – human group III sPLA2 inhibitors, primary screen, biochemical, QFRET, BODIPY PC-A2 liposome substrate; Group 3 secretory phospholipase A2 (Homo sapiens), Q9NZ20; QFRET BODIPY PC-A2 liposome hydrolysis, fluorescence; inhibition, % at 12.2 µM; hit rate 0.56% among 370,000; AID 743126, 2013;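 active means inhibition above mean plus 3 SD of compounds lying within the high and low control bounds, cut at about 19% in these data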
# NTR1 agonist – agonists of human NTR1, primary screen, imaging, U2OS cells, beta-arrestin-GFP, high content. Neurotensin receptor type 1 (Homo sapiens), P30989. NTR1-U2OS beta-arrestin-GFP spot imaging, agonist mode. activation, % at 20 µM. hit rate 0.17% among 330,000. AID 493036, 2011;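 active means activation at or above 40% of the spot to cytoplasm intensity ratio, with at least 20 cells analyzed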
# MC4R ag barr – MC4R agonists recruiting beta-arrestin, primary screen, cell-based, luminescence, agonist arm of biased-ligand search | Melanocortin receptor 4 (Homo sapiens), P32245 | U2OS MC4R beta-arrestin complementation; percent of melanotan II response, DMSO zero | activation, % at 8.9 µM | hit rate 0.98% among 360,000;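 active means activation above a per-plate cutoff, the mean activation of sample wells on that plate plus 3 SD, cut at about 8% in these data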
# Target sequence (P32245 whole entry, looked up): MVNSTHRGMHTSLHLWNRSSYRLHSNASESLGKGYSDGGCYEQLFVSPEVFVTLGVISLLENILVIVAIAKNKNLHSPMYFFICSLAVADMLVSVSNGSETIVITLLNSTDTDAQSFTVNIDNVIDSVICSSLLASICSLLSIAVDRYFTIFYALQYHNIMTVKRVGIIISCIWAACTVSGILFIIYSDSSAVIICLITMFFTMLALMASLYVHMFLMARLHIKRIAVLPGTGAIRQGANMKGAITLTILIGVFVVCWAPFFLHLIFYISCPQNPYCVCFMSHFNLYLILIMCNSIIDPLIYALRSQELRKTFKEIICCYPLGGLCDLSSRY
# A1 inh – caspase 3/7 activation in MEF A1-2A-BIM cells, primary screen, A1 inhibitor project, cell-based, luminescence, HTS | Caspase-Glo 3/7 luminescence, 3 h; percent of clofoctol response, vehicle zero | caspase activation, % (test concentration not listed) | hit rate 0.066% among 330,000 | AID 2462, 2010;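 active means over half of replicate activation scores above 10%, or exactly half above 10 with the replicate mean above 10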
# Granule exo inh – LAMP-1 surface exposure blockers, TALL-104 cells – cell-based, flow cytometry, MLPCN library, primary screen; TALL-104 LAMP-1 surface exposure; cells stimulated with thapsigargin and PMA; inhibition, % at 10 µM; hit rate 0.66% among 360,000; AID 651702, 2012;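 active means inhibition above about 55%, limit read from the data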
# MC4R antag cAMP – MC4R antagonists of cAMP signaling, primary screen, cell-based, TR-FRET, antagonist arm of biased-ligand search | Melanocortin receptor 4 (Homo sapiens), P32245 | MC4R-expressing cells, MTII-stimulated cAMP, LANCE TR-FRET | inhibition, % at 6.5 µM | hit rate 0.48% among 360,000;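 active means inhibition above its plate's cutoff, the mean of tested wells on that plate plus 3 SD, cut at about 29% in these data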
#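 Material – human MC4R-expressing U2OS cells · Repeats – no replicates · Detection – TR-FRET with Eu-cAMP and labeled anti-cAMP, 671 nm · Times – compound 30 min, challenge 1 h, detection 1 h · Compound – single nominal compound dose of 6.5 µM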
# cAMP nonselect – nonselective cAMP signaling inhibitors, parental cells, counter-screen for MC4R biased antagonist project, cell-based, TR-FRET, U2OS, forskolin, triplicate | shares compounds with MC4R antag cAMP | LANCE TR-FRET | inhibition, % at 6.5 µM | hit rate 26% among 1,600 | AID 602193, 2012;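 active means mean inhibition over triplicates above the low-control well mean plus 3 SD, set per campaign, cut at about 13% in these data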;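 further: signal is single emission at 671 nm which falls as cellular cAMP rises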
# MC4R cAMP antag – MC4R cAMP antagonists, retest, confirmation, cell-based, TR-FRET. shares compounds with MC4R antag cAMP. MC4R-expressing cells, MTII-stimulated cAMP. inhibition, % at 6.5 µM. hit rate 27% among 1,600. AID 602195, 2012; in the data active means inhibition above about 29%
# Numbers stand for hits; n = inactive; x = not tested or not shown; + = active, no number. Most compounds without a hit are left out; they make up all but 2.5% or so of the library.
SMILES,sPLA2-III inh,NTR1 agonist,MC4R ag barr,A1 inh,Granule exo inh,MC4R antag cAMP,cAMP nonselect,MC4R cAMP antag
CCOC(=O)CSc1nnc(-c2ccc(S(=O)(=O)NCc3cccs3)cc2)o1,n,n,n,n,n,39,15,42
COC(=O)CSc1nnc(-c2ccc(S(=O)(=O)NCc3ccccc3Cl)cc2)o1,n,n,n,n,n,36,n,40
COC(=O)CSc1nnc(-c2ccccc2OC)o1,n,n,n,n,n,n,x,x
COc1ccc(N2CCN(C(=O)NCc3ccc(OC)c(Cl)c3)CC2)cc1,n,n,n,n,n,31,n,n
COc1cc(NC(=O)Nc2cccc([N+](=O)[O-])c2)cc(OC)c1,n,n,n,n,n,n,x,x
Cc1c(C(=O)N2CCCCCC2)c(S(=O)(=O)Nc2cccc(F)c2)c(C)n1C,n,n,n,n,n,n,x,x
CCCOc1ccc(/C=N/NC(=O)CN(c2ccc(OCC)cc2)S(C)(=O)=O)cc1,n,n,n,n,n,n,x,x
CCSc1nnc(-c2c[nH]c3ccccc23)o1,x,n,n,n,n,n,x,x
CCOc1ccc(N(CC(=O)N/N=C/c2cccnc2)S(C)(=O)=O)cc1,n,n,n,n,n,31,n,n
COc1ccc(-c2sc3cc(OC)ccc3c2-c2ccc(OCCN3CCCCC3)cc2)cc1,n,x,x,x,n,x,x,x
N#CCC(=O)Nc1ccc(C(=O)OCC(=O)Nc2ccccc2Sc2ccccc2)cc1,n,n,n,n,n,31,n,n
COCCN(C(=O)c1csnn1)C(C(=O)NC1CCCC1)c1ccccc1F (stereo not given),n,n,n,n,n,29,n,n
COC(=O)c1cc2ccc(OC)cc2c2cc(OC)c(OC)cc12,n,n,n,n,n,34,n,n
COCCCNC(=O)c1cccc2c(-c3cccc(C(N)=O)c3)coc12,n,x,n,x,n,n,x,x
O=C(Nc1nnc(-c2ccccc2)s1)c1cc(S(=O)(=O)N2CCOCC2)c(Cl)cc1Cl,n,n,n,n,n,32,n,n
O=C(NCc1ccccc1)c1cc(-c2ccncc2)nc2ccc(S(=O)(=O)N3CCOCC3)cc12,n,n,n,n,n,n,x,x
Cc1ccc2c(c1)CCCN2C(=O)c1ccncc1,n,n,n,n,n,29.0,n,n
COc1ccc(Br)cc1/C=C/C(=O)NC(=S)Nc1ccc(Cl)c(C(=O)O)c1,n,n,n,n,n,30,n,n
COc1cc(N2CCC(O)CC2)ccc1Nc1cc(Nc2ccccc2S(=O)(=O)C(C)C)c2cc[nH]c2n1,n,x,x,x,x,x,x,x
Cn1c(SC2CCCC2)nnc1-c1ccco1,n,x,x,x,x,x,x,x
Cc1ccoc1C(=O)N1CCCC(CCC(=O)N2CCN(c3ccccn3)CC2)C1 (stereo not given),n,n,n,n,n,31,n,n
O=C(OCc1cn(Cc2ccccc2Cl)nn1)N1CCOCC1,n,x,x,x,x,x,x,x
CN(CC(=O)Nc1c(Cl)cccc1Cl)C(=O)Cn1[nH]c(=O)c2ccccc2c1=O,n,n,n,n,n,n,x,x
Cc1[nH]c(=O)[nH]c(=O)c1Sc1ccccc1[N+](=O)[O-],n,n,n,n,n,n,x,x
COc1ccccc1NS(=O)(=O)c1cccc(C(=O)N2CC(C)OC(C)C2)c1 (stereo not given),n,n,n,n,n,n,x,x
SMILES,sPLA2-III inh,NTR1 agonist,MC4R ag barr,A1 inh,Granule exo inh,MC4R antag cAMP,cAMP nonselect,MC4R cAMP antag
CCc1ccccc1NC(=O)[C@@H]1CCCN1S(=O)(=O)c1cccc2cccnc12,n,x,x,x,x,x,x,x
Cc1ccc(NC2=C(CC(=O)O)C(c3ccccc3)N(c3ccc(C)cc3)C2=O)cc1 (stereo not given),n,n,n,n,n,31,n,n
C[C@H]1[C@H](N(Cc2ccccc2)Cc2ccccc2)CC[C@@]23CCCN2C(=O)CCC[C@@H]13,n,x,x,x,x,x,x,x
Cc1ccc(NC(=O)C(=O)NCC2CCCO2)cc1C (stereo not given),n,n,n,n,n,35.6,n,n
O=C(/C(=C/O)N=Nc1ccccc1)c1ccc(Cl)cc1,n,n,n,n,n,34,n,n
O=C(OC12CCCN(C1)/C(=C/c1ccccc1)C2)C1CCCCC1 (stereo not given),n,x,x,x,x,x,x,x
COc1ccc(C(=O)NC(=S)Nc2ccc(Cl)c(C(=O)O)c2)cc1,n,n,n,n,n,30,n,n
Cc1ccc(N=N/C(=C\O)C(=O)c2ccc(Cl)cc2)cc1,n,n,n,n,n,n,x,x
CCOc1cc(N2CCOCC2)c(OCC)cc1NC(=O)CSc1ccccc1C(=O)O,n,n,n,x,n,n,x,x
Cc1cccc(CS(=O)(=O)c2ncc(Cl)c(C(=O)NCc3ccc4c(c3)OCO4)n2)c1,n,n,n,n,64,33,n,n
Cc1ccc(NC(=O)C2CC(=O)N(CCc3ccccc3)C2)c(C)c1 (stereo not given),n,n,n,n,n,n,x,x
CCOc1ccccc1NC(=O)c1nc(S(=O)(=O)Cc2ccccc2)ncc1Cl,n,n,n,x,n,33,n,n
Cc1cc(NC(=O)CSc2nc3c(c(-c4cccnc4)c2C#N)CCC3)no1,n,n,n,n,n,47,19,57
COc1ccc(S[C@]2(C(=O)N3CCN(c4ncccn4)CC3)CC(=O)N(c3ccc(OC)cc3)[C@@H]2c2ccc(OC)cc2)cc1,n,x,x,x,x,x,x,x
O=[N+]([O-])c1cc2c(cc1/C=N\NS(=O)(=O)c1ccccc1)OCO2,n,n,n,n,n,n,x,x
Cc1ccc(Sc2ccc(NC(=O)c3ccc(S(C)(=O)=O)cc3Cl)cc2)cc1,n,n,n,n,n,108,125,+
CCOC(=O)Cc1csc(NC(=O)CSc2nnc(-c3ccc(NS(=O)(=O)CC)cc3)o2)n1,n,n,n,n,n,30,n,n
Cc1sc2nc(COC(=O)CNC(=O)c3ccccc3Cl)[nH]c(=O)c2c1C,n,x,x,x,x,x,x,x
Cc1cc(C)n2nc(C(=O)NNC(=O)c3ccc(Cl)cc3)nc2n1,n,n,n,n,n,36,n,n
CC(=O)N1CCN(C(=O)CN2C(=O)CC(C)(C)S(=O)(=O)c3ccccc32)CC1,n,x,x,x,x,x,x,x
CCOC(=O)N1CCN(C(=O)c2cc3c(-c4cccc(OC)c4)nn(C)c3s2)CC1,n,n,n,n,n,30,n,n
COC(=O)[C@]12C[C@H](CC(=O)N3CCC(c4ccccc4)CC3)C(=O)N(Cc3ccc4c(c3)OCO4)C1=C[C@H](COCc1ccccc1)O[C@@H]2C,n,x,x,x,x,x,x,x
